Published values of several laboratories.
Compare with care: the assays were run in different laboratories.
PTGS1: Prostaglandin G/H synthase 1 (PTGS1, Ovis aries, UniProt P05979)
SIRT3: NAD-dependent protein deacetylase sirtuin-3, mitochondrial (SIRT3, Homo sapiens, UniProt Q9NTG7)

Structure (SMILES)	target	test	system	setting	inhibition [%]
O=c1c(O[C@@H]2O[C@H](CO)[C@@H](O)[C@H](O)[C@H]2O)c(-c2ccc(O)cc2)oc2cc(O[C@@H]3O[C@H](CO)[C@@H](O)[C@H](O)[C@H]3O)cc(O)c12	PTGS1	enzyme activity, inhibitor, absorbance	–	50 µM	62.9
CCCCCCCCCCCCNC(=S)NCCCC[C@H](NC(=O)OCc1ccccc1)C(=O)N[C@@H](Cc1c[nH]c2ccccc12)C(=O)N[C@@H](CCNC(=N)N)C(N)=O	SIRT3	enzyme activity, inhibitor	–	10 µM	48
O=C(O)Cc1ccccc1OP(=O)(O)O	Signal transducer and activator of transcription 5A, SH2 (Homo sapiens, UniProt P42229)	ligand displacement, FP	–	100 µM	40
O=C(NC1CCC1)[C@H](Cc1c[nH]c2ccccc12)NC(=O)[C@H](CCCCNC(=S)NCc1n[nH]c(=S)o1)NS(=O)(=O)c1cccc(F)c1	SIRT3	enzyme activity, inhibitor	–	30 µM	12
CCCCCCCCCCCCNC(=S)NCCCC[C@H](NC(=O)OCc1ccccc1)C(=O)N[C@@H](Cc1c[nH]c2ccccc12)C(=O)N[C@@H](CCCNC(=N)N)C(N)=O	SIRT3	enzyme activity, inhibitor	–	10 µM	62
CCCCCC1CC(=O)c2cc(OC)ccc2O1 (centres unmarked)	SIRT3	enzyme activity, inhibitor, fluorescence	–	200 µM	9.5
O=C1CC(CCNC(=S)NCCCC[C@H](NS(=O)(=O)c2cccc(F)c2)C(=O)N[C@@H](Cc2c[nH]c3ccccc23)C(=O)NC2CCC2)=NO1	SIRT3	enzyme activity, inhibitor	–	10 µM	40
CCCCCCCCCCCCNC(=S)NCCCC[C@H](NC(=O)OCc1ccccc1)C(=O)N[C@@H](Cc1c[nH]c2ccccc12)C(=O)N[C@@H](CCC(=O)O)C(N)=O	SIRT3	enzyme activity, inhibitor	–	10 µM	21
O=C(c1ccc(Cl)cc1)N(Cc1ccccc1)C1CCCCC1	Gamma-aminobutyric acid receptor subunit alpha-1 (GABRA1, Homo sapiens, UniProt P14867)	cell-free assay	–	10 µM	-34.8
CCCCCC1CC(=O)c2cc(Cl)ccc2O1 (centres unmarked)	SIRT3	enzyme activity, inhibitor, fluorescence	–	200 µM	6
COc1ccc2c(c1)C(CC(=O)O)=C/C2=C\c1ccc(-c2ccccc2)cc1	PTGS1	enzyme activity, inhibitor	–	4 µM	49
COc1cc(NC(C)=O)c(Cl)cc1C(=O)Nc1nccs1	Type-2 angiotensin II receptor (AGTR2, Homo sapiens, UniProt P50052)	cell-free assay	–	10 µM	2.7
C[C@@H]1O[C@@H](OC[C@H]2O[C@@H](Oc3c(-c4ccc(O)cc4)oc4cc(O)cc(O)c4c3=O)[C@H](O[C@@H]3O[C@H](CO)[C@@H](O)[C@H](O)[C@H]3O)[C@@H](O)[C@@H]2O)[C@H](O)[C@H](O)[C@H]1O	PTGS1	enzyme activity, inhibitor, absorbance	–	50 µM	72.6
Cc1ccc(C(=O)Nc2ccc(S(=O)(=O)O)c3cc(S(=O)(=O)O)cc(S(=O)(=O)O)c23)cc1NC(=O)c1cccc(NC(=O)Nc2cccc(C(=O)Nc3cc(C(=O)Nc4ccc(S(=O)(=O)O)c5cc(S(=O)(=O)O)cc(S(=O)(=O)O)c45)ccc3C)c2)c1	SIRT3	enzyme activity, inhibitor	–	100 µM	6
C[C@@H]1O[C@@H](O[C@H]2[C@H](Oc3c(-c4ccc(O)cc4)oc4cc(O)cc(O)c4c3=O)O[C@H](CO[C@@H]3O[C@H](CO)[C@@H](O)[C@H](O)[C@H]3O)[C@@H](O)[C@@H]2O)[C@H](O)[C@H](O)[C@H]1O	PTGS1	enzyme activity, inhibitor, absorbance	–	50 µM	76.2
CC(=S)NCCCC[C@H](NC(=O)OCc1ccccc1)C(=O)N[C@@H](Cc1c[nH]c2ccccc12)C(=O)N[C@@H](CC(N)=O)C(N)=O	SIRT3	enzyme activity, inhibitor	–	10 µM	14
CN1CC(Oc2cnc(C#N)cc2-c2ccn3nc(NC(=O)C4CC4)cc3c2)C1	Transcription initiation factor TFIID subunit 1-like (TAF1L, Homo sapiens, UniProt Q8IZX4)	enzyme activity, inhibitor	–	1 µM	-5
COc1ccc(-n2nc(OCCCN3CCCCC3)ccc2=O)cc1	Transient receptor potential cation channel subfamily V member 1 (TRPV1, Homo sapiens, UniProt Q8NER1)	ligand displacement	–	1 µM	44.5

Structure (SMILES)	target	test	system	setting	inhibition [%]
CCCCCC1CC(=O)c2cc(Br)cc(Br)c2O1 (centres unmarked)	SIRT3	enzyme activity, inhibitor, fluorescence	–	200 µM	6.5
CCCCCCCCCCCCNC(=S)NCCCC[C@H](NC(=O)OCc1ccccc1)C(=O)N[C@@H](CCCCN)C(=O)N[C@@H](CCCNC(=N)N)C(N)=O	SIRT3	enzyme activity, inhibitor	–	1 µM	54
C=CN1CCCn2c1nc1c2c(=O)n(C)c(=O)n1C	Adenosine receptor A2a (Adora2a, Rattus norvegicus, UniProt P30543)	ligand displacement, radioligand	–	25 µM, cell membranes	47
O=C(Nc1ccc(S(=O)(=O)N2CCC(Cl)CC2)cc1)c1ccc([N+](=O)[O-])o1	Androgen receptor (Ar, Rattus norvegicus, UniProt P15207)	ligand displacement, radioligand	–	10 µM	8
CCCCCC1CCc2cc(Cl)cc(Br)c2O1 (centres unmarked)	SIRT3	enzyme activity, inhibitor, fluorescence	–	200 µM	1.2
CNc1cc(Oc2cc(C(=O)Nc3cc(N4CCN(C)CC4)cc(C(F)(F)F)c3)ccc2C)ncn1	STE20-related kinase adapter protein alpha (STRADA, Homo sapiens, UniProt Q7RTN6)	target engagement in cells, inhibitor, chemoproteomics	Huh-7	1 µM	-86.8
Oc1cccc(Nc2nc(-c3ccc(F)cc3F)cs2)c1	Sodium-dependent serotonin transporter (SLC6A4, Homo sapiens, UniProt P31645)	cell-free assay	–	10 µM	-7.7
CCCCCC1CC(O)c2cc(Cl)cc(Br)c2O1 (centres unmarked)	SIRT3	enzyme activity, inhibitor, fluorescence	–	200 µM	3.6
CCCCCCCCCCCCNC(=S)NCCCC[C@H](NC(=O)OCc1ccccc1)C(=O)N[C@@H](Cc1c[nH]c2ccccc12)C(=O)N[C@@H](CCCCNC(=N)N)C(N)=O	SIRT3	enzyme activity, inhibitor	–	10 µM	20
Cc1ccc(S(=O)(=O)n2cc(CCC3CC(=O)c4cc(Cl)cc(Br)c4O3)c3ccccc32)cc1 (centres unmarked)	SIRT3	enzyme activity, inhibitor, fluorescence	–	200 µM	13
C[C@@H]1O[C@@H](OC[C@H]2O[C@@H](O[C@H]3[C@H](Oc4c(-c5ccc(O)cc5)oc5cc(O)cc(O)c5c4=O)O[C@H](CO)[C@@H](O)[C@@H]3O)[C@H](O)[C@@H](O)[C@@H]2O)[C@H](O)[C@H](O)[C@H]1O	PTGS1	enzyme activity, inhibitor, absorbance	–	50 µM	53.3
CCCCCCCC1CC(=O)c2cc(Cl)cc(Br)c2O1 (centres unmarked)	SIRT3	enzyme activity, inhibitor, fluorescence	–	200 µM	8.3
CN(C)C1CCN(CC#Cc2nn(C3CCCC3)c3nc(NCc4ccccc4)ncc23)C1 (centres unmarked)	Ribosomal protein S6 kinase alpha-3 (RPS6KA3, Homo sapiens, UniProt P51812)	enzyme activity, inhibitor, FRET	–	1 µM	2
O=C(Nc1cccc(C(=O)Nc2ccc3[nH]ncc3c2)c1)Nc1ccccc1F	BDNF/NT-3 growth factors receptor (NTRK2, Homo sapiens, UniProt Q16620)	enzyme activity, inhibitor, FRET	–	1 µM	27.8
CCCCCCCCCCCCNC(=S)NCCCC[C@H](NC(=O)OCc1ccccc1)C(=O)N[C@@H](C)C(=O)N[C@@H](CCCNC(=N)N)C(N)=O	SIRT3	enzyme activity, inhibitor	–	1 µM	20
O=C1CC(CCc2c[nH]c3ccccc23)Oc2c(Br)cc(Cl)cc21 (centres unmarked)	SIRT3	enzyme activity, inhibitor, fluorescence	–	200 µM	20
NC(=O)CCNC(=S)NCCCC[C@H](NS(=O)(=O)c1cccc(F)c1)C(=O)N[C@@H](Cc1c[nH]c2ccccc12)C(=O)NC1CCC1	SIRT3	enzyme activity, inhibitor	–	10 µM	30
